Activity calls are given as the source filed them. No cut-off for these calls is given here.
Columns and labels:
[1] = test system: HGC-27; assay: Induction of apoptosis in human HGC-27 cells assessed as necrotic cells level at 1 uM incubated for 24 hrs by propidium iode and annexin V-FITC staining based flow cytometry (reference value: 1.64%); type: functional
Summary of the method: (§1)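 HGC-27 cells (1.0 × 10⁶ per 60 mm dish) were treated 24 h with 0.1% DMSO or compound (0.1, 0.5, 1 μM). Cells were stained with Annexin V-FITC in HEPES/NaCl/CaCl₂ binding buffer (pH 7.4) for 15 min at room temperature, then with PI for 10 min. About 10 000 events were acquired by flow cytometry to give viable, early apoptotic, late apoptotic and necrotic fractions.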

[2] = test system: HGC-27; assay: Induction of apoptosis in human HGC-27 cells assessed as late apoptotic cells level at 1 uM incubated for 24 hrs by propidium iode and annexin V-FITC staining based flow cytometry (reference value: 0.86); type: functional; summary of the method: as §1
[3] = test system: HGC-27; assay: Inhibition of colony formation in human HGC-27 cells at 1 uM after 12 days by crystal violet staining based assay; type: functional; conditions: HGC-27, 288 h, time 12 day
Summary of the method: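 HGC-27 cells (500/well, 6-well plates) attached 24 h at 37 °C, then kept 12 days in medium with compound (0.1, 0.5, 1 µM), 0.1% DMSO vehicle or 5 µM sorafenib. Washed with cold PBS, methanol-fixed, stained 0.1% crystal violet 30 min; colonies >50 cells photographed and counted.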

[4] = test system: HGC-27; assay: Antimigratory activity against human HGC-27 cells assessed as number of migration cells at 0.5 uM measured after 24 hrs by transwell migration assay (reference value: 320); type: functional
[5] = biological target: T1, Vascular endothelial growth factor receptor 2 (Homo sapiens, UniProt P35968); assay: Inhibition of VEGFR2 in human HGC-27 cells assessed as downregulation of PI3K phosphorylation at Tyr607 at 0.1 to 1 uM after 24 hrs by Westernblot analysis; type: cell-based; conditions: dose 0.1-1 µM
T1 sequence (P35968 whole entry): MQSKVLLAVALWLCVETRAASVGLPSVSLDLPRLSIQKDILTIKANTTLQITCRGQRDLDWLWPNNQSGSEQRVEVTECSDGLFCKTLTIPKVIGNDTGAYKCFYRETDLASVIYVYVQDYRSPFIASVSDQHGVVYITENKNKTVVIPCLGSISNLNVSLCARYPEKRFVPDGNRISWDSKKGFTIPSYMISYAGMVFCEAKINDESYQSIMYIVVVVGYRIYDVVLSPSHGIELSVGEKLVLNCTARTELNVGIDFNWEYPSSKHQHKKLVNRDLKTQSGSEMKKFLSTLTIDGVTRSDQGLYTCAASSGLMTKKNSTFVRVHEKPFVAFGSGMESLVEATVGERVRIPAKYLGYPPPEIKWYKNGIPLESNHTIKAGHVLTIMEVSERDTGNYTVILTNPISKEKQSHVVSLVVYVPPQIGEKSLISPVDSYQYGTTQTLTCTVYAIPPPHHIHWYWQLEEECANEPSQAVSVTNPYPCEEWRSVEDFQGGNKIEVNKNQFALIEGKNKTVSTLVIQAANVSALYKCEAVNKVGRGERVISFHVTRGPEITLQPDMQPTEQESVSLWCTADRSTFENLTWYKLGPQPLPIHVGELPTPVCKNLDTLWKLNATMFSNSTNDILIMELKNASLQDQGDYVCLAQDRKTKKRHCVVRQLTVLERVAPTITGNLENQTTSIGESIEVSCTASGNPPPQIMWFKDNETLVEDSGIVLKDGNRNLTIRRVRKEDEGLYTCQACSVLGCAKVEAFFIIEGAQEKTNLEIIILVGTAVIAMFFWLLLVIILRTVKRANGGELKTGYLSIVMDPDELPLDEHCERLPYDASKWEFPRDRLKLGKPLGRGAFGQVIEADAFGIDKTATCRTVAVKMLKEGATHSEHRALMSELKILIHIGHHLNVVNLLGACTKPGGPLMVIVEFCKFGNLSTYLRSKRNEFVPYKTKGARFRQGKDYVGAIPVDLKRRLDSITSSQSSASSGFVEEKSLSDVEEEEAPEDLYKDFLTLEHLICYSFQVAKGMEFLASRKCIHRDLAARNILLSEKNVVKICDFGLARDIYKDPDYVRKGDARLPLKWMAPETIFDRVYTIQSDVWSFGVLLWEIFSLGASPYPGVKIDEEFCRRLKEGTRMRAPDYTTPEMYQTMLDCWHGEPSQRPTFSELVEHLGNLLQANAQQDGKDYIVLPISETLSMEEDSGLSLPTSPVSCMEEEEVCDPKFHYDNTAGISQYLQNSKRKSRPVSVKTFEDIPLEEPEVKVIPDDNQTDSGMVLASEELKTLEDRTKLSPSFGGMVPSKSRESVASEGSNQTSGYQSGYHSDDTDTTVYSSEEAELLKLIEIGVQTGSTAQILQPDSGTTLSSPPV
Summary of the method: (§2)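 HGC-27 cells (1.0 × 10⁶ per 60 mm dish) were treated 24 h with 0.1% DMSO or compound (0.1, 0.5, 1 μM). RIPA lysates with phosphatase inhibitor were quantified by BCA and resolved on 8–12% SDS-PAGE onto nitrocellulose. Blots were probed for p-VEGFR-2 (Tyr1175), p-PI3K (Tyr607), p-AKT (Thr308) and p-mTOR (Ser2448), with ECL detection and densitometry; mean ± SEM.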

[6] = test system: HGC-27; assay: Induction of apoptosis in human HGC-27 cells assessed as late apoptotic cells level at 0.5 uM incubated for 24 hrs by propidium iode and annexin V-FITC staining based flow cytometry (reference value: 0.86%); type: functional; summary of the method: as §1
[7] = test system: HGC-27; assay: Induction of apoptosis in human HGC-27 cells assessed as total apoptotic cells level at 0.5 uM incubated for 24 hrs by propidium iode and annexin V-FITC staining based flow cytometry; type: functional; summary of the method: as §1
[8] = test system: HUVEC; assay: Antiangiogenic activity against HUVEC cells assessed as reduction in VEGF-induced tube formation tube formation incubated for 12 hrs by matrigel-based assay; type: functional, cell-based; conditions: Homo sapiens
Summary of the method: (§3)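 HUVECs at 4 × 10⁵ cells/mL seeded on Matrigel that had been polymerized 1 h at 37 °C. Cells were stimulated with 20 ng/mL VEGF and treated with compound (1, 2.5, 5 and 10 μM) or 0.1% DMSO vehicle for 12 h at 37 °C. Tubes were imaged by inverted microscopy. Tube length, surface area and branch points were quantified as pixel area.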

[9] = test system: HUVEC; assay: Antiangiogenic activity against HUVEC cells assessed as reduction in VEGF-induced tube surface area at 1 to 10 uM incubated for 12 hrs by matrigel-based assay; type: functional, cell-based; conditions: Homo sapiens, dose 1-10 µM; summary of the method: as §3
[10] = biological target: T1, Vascular endothelial growth factor receptor 2; assay: Inhibition of VEGFR2 in human HGC-27 cells assessed as downregulation of mTOR phosphorylation at Ser2448 at 0.1 to 1 uM after 24 hrs by Westernblot analysis; type: cell-based; conditions: dose 0.1-1 µM; summary of the method: as §2
[11] = test system: HGC-27; assay: Antiinvasive activity against human HGC-27 cells assessed as reduction in cell invasion measured after 24 hrs by transwell invasion assay; type: functional, cell-based
Summary of the method: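 Transwell inserts (12 μm pore) were precoated with Matrigel. HGC-27 cells at 5 × 10⁵ cells/mL were placed in the upper well in serum-free medium with compound (0.1, 0.5, 1 μM). The lower chamber held RPMI-1640 with 10% FBS. After 24 h at 37 °C, invaded cells were methanol-fixed and stained with 0.1% crystal violet. Cells were counted in three random fields; three independent experiments, mean ± SD.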

[12] = test system: HUVEC; assay: Cytotoxicity against human HUVEC cells assessed as inhibition of cell growth incubated for 72 hrs by MTT assay; type: cell-based
Summary of the method: (§4)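 Log-phase cells were seeded at 5 × 10³ per well and attached 24 h. HT-29 and GES-1 were grown in DMEM-based medium, A549/HepG2/HGC-27 in RPMI-1640, HUVEC in ECM with ECGS; all media had 10% FBS. Cells were exposed to graded compound concentrations for 72 h at 37 °C. MTT (5 mg/mL stock) was added for 4 h, formazan dissolved in DMSO, and A490 read. IC50 was obtained by nonlinear sigmoidal regression; mean ± S.E. of three experiments.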

[13] = test system: HGC-27; assay: Induction of apoptosis in human HGC-27 cells assessed as necrotic cells level at 0.5 uM incubated for 24 hrs by propidium iode and annexin V-FITC staining based flow cytometry (reference value: 1.64%); type: functional; summary of the method: as §1
[14] = biological target: T1, Vascular endothelial growth factor receptor 2; assay: Inhibition of VEGFR2 (unknown origin) incubated for 10 mins followed by kinase substrate addition and measured after 30 mins by caliper mobility shift assay
[15] = test system: HGC-27; assay: Induction of apoptosis in human HGC-27 cells assessed as early apoptotic cells level at 0.1 uM incubated for 24 hrs by propidium iode and annexin V-FITC staining based flow cytometry (reference value: 1.48%); type: functional; summary of the method: as §1
[16] = test system: HGC-27; assay: Induction of apoptosis in human HGC-27 cells assessed as viable cells level at 1 uM incubated for 24 hrs by propidium iode and annexin V-FITC staining based flow cytometry (reference value: 96.0%); type: functional; summary of the method: as §1
[17] = test system: HUVEC; assay: Antiangiogenic activity against HUVEC cells assessed as reduction in VEGF-induced tube length at 1 to 10 uM incubated for 12 hrs by matrigel-based assay; type: functional, cell-based; conditions: Homo sapiens, dose 1-10 µM; summary of the method: as §3
[18] = test system: HGC-27; assay: Antimigratory activity against human HGC-27 cells assessed as number of migration cells at 0.1 uM measured after 24 hrs by transwell migration assay (reference value: 320); type: functional
[19] = test system: HGC-27; assay: Antiproliferative activity against human HGC-27 cells assessed as cell growth inhibition after 72 hrs by MTT assay; type: functional, cell-based; conditions: HGC-27, 72 h; summary of the method: as §4
[20] = test system: HGC-27; assay: Induction of apoptosis in human HGC-27 cells assessed as downregulation of Bcl-xl protein expression at incubated for 24 hrs by western blot analysis; conditions: dose 0.1-1 µM
[21] = test system: HGC-27; assay: Up regulation of E-cadherin expression in human HGC-27 cells at 1 uM measured after 24 hrs by immunoblot analysis; type: functional, cell-based
Summary of the method: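 HGC-27 seeded 1.0×10^6 cells/dish in RPMI-1640/10% FBS; 24 h with compound (0.1, 0.5, 1 µM), 0.1% DMSO vehicle or sorafenib. RIPA lysates with PMSF/phosphatase inhibitor, BCA-normalized, 8–12% SDS-PAGE, nitrocellulose, milk block, primary antibodies overnight 4 °C, HRP secondaries, ECL; E-cadherin band densitometry; mean ± SD, three independent experiments.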

[22] = test system: HGC-27; assay: Induction of apoptosis in human HGC-27 cells assessed as total apoptotic cells level at 0.1 uM incubated for 24 hrs by propidium iode and annexin V-FITC staining based flow cytometry; type: functional; summary of the method: as §1

CC(=O)Nc1n[nH]c2cc(-c3cnn(CC(=O)Nc4ccc(C)c(C(F)(F)F)c4)c3)ccc12
Activity [1]: 9.59%
Activity [2]: 17%
inhibition at 1 µM [3]: 100%
Activity [4]: 87
inhibition [5]: Active
Activity [6]: 11.2%
Activity [7]: 19.55%
inhibition [8]: Dose-Dependent Effect
Activity [9]: Active
inhibition [10]: Active
inhibition [11]: Dose-Dependent Effect
IC50 [12]: 7150 nM
Activity [13]: 10.8%
IC50 [14]: 1.6 nM
Activity [15]: 4.75%
Activity [16]: 61.6%
Activity [17]: Active
Activity [18]: 212
IC50 [19]: 360 nM
Activity [20]: Dose-Dependent Effect
Activity [21]: Dose-Dependent Effect
Activity [22]: 7.42%
